These results are taken from ChEMBL document CHEMBL3046655, “Schiff bases as potential fungicides and nitrification inhibitors” (2009).

Values after ≈ are worked out from the molar mass of the structure shown. Active and inactive are the calls of the source. The calls are words filed in the database; no cut-off is given here.

The test system of experiment [1] is Athelia rolfsii. In words: Fungicidal activity against Athelia rolfsii assessed as fungal growth inhibition at 28 degC by poisoned food technique. The class given is functional. As to conditions: Agroathelia rolfsii; for EC50: read-out: ED50 (the source's name). In outline: (§1)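 Poisoned-food assay on PDA. A 5 mm plug from the growing edge of a 2-week colony was placed centrally. Plates were held at 28 °C until control growth was nearly complete. Colony diameter was measured; n=4. Inhibition = (C−T)×100/C, Abbott-corrected; ED50 by probit.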

Experiment [2] deals with Macrophomina phaseolina. Kind of experiment: Fungicidal activity against Rhizoctonia bataticola assessed as fungal growth inhibition at 28 degC by poisoned food technique. As to conditions: for EC50: read-out: ED50 (the source's name). The class given is functional. In outline: as §1

On to `O=[N+]([O-])c1cccc(/C=N/CCC/N=C/c2cccc([N+](=O)[O-])c2)c1`, for which the ED50 entry in experiment [1] and in experiment [2] was “inactive” in each case.

Take `Clc1cccc(Cl)c1/C=N/C1CCCCC1/N=C/c1c(Cl)cccc1Cl` (stereo unspecified): the figures for the EC50 in experiment [1] and in experiment [2] were 39.5 µg/mL (≈ 92.3 µM) and 124 µg/mL (≈ 290 µM), respectively.

Take `Clc1cccc(Cl)c1/C=N/CCCC/N=C/c1c(Cl)cccc1Cl`: the EC50 turned out to be 22.1 µg/mL (≈ 54.8 µM) in experiment [1] and 12.4 µg/mL (≈ 30.9 µM) in experiment [2].

Consider `Clc1ccc(/C=N/c2cc(Cl)c(Cl)cc2Cl)c(Cl)c1`, for which the EC50 in experiment [1] was found to be 24.4 µg/mL (≈ 68.9 µM); in experiment [2] it was 3.05 µg/mL (≈ 8.63 µM).

Regarding `Clc1cccc(Cl)c1/C=N/c1ccco1`, the EC50 in experiment [1] worked out at 78.3 µg/mL (≈ 326 µM); in experiment [2], 45.7 µg/mL (≈ 190 µM).

In the case of `Clc1ccc(/C=N/c2ccco2)c(Cl)c1`, the EC50 came to 35.2 µg/mL (≈ 147 µM) in experiment [1] and 23.1 µg/mL (≈ 96.4 µM) in experiment [2].

In the case of `Clc1ccc(/C=N/CCCC/N=C/c2ccc(Cl)cc2Cl)c(Cl)c1`, the figures for the EC50 in experiment [1] and in experiment [2] were 179 µg/mL (≈ 444 µM) and 100 µg/mL (≈ 249 µM), respectively.

With `Fc1ccc(/N=C/c2c(Cl)cccc2Cl)cc1`, the EC50 in experiment [1] was 108 µg/mL (≈ 403 µM); in experiment [2], 123 µg/mL (≈ 459 µM).

As to `Clc1ccc(/C=N/CCC/N=C/c2ccc(Cl)cc2Cl)c(Cl)c1`, the results for the EC50 in experiment [1] and in experiment [2] were 27.1 µg/mL (≈ 69.9 µM) and 17.8 µg/mL (≈ 45.7 µM), respectively.

In the case of `Fc1cccc(/N=C/c2ccc(Cl)cc2Cl)c1`, the EC50 in experiment [1] was 548 µg/mL (≈ 2040 µM); in experiment [2], 600 µg/mL (≈ 2240 µM).

On to `O=[N+]([O-])c1cccc(/C=N/CCCC/N=C/c2cccc([N+](=O)[O-])c2)c1`, for which the ED50 entry in experiment [1] and in experiment [2] was “inactive” in each case.

Consider `O=[N+]([O-])c1cccc(/C=N/c2ccccc2F)c1`, for which the EC50 turned out to be 160 µg/mL (≈ 656 µM) in experiment [1] and 113 µg/mL (≈ 462 µM) in experiment [2].

For the molecule `O=[N+]([O-])c1cccc(/C=N/c2ccco2)c1`, the EC50 in experiment [1] is 201 µg/mL (≈ 930 µM); in experiment [2], 17.1 µg/mL (≈ 79.2 µM).

Turning to `Fc1ccccc1/N=C/c1ccc(Cl)cc1Cl`, the EC50 in experiment [1] was 63.4 µg/mL (≈ 237 µM); in experiment [2], 15.6 µg/mL (≈ 58 µM).

`Fc1cccc(/N=C/c2c(Cl)cccc2Cl)c1`: the figures for the EC50 in experiment [1] and in experiment [2] were 87 µg/mL (≈ 324 µM) and 54 µg/mL (≈ 201 µM), respectively.

`Clc1ccc(/C=N/C2CCCCC2/N=C/c2ccc(Cl)cc2Cl)c(Cl)c1` (stereo unspecified): the EC50 came to 34.2 µg/mL (≈ 79.9 µM) in experiment [1] and 18.3 µg/mL (≈ 42.7 µM) in experiment [2].

As to `O=[N+]([O-])c1cccc(/C=N/c2cc(Cl)c(Cl)cc2Cl)c1`, the EC50 in experiment [1] was 21.7 µg/mL (≈ 65.9 µM); in experiment [2], 6.17 µg/mL (≈ 18.7 µM).

With `O=[N+]([O-])c1cccc(/C=N/C2CCCCC2/N=C/c2cccc([N+](=O)[O-])c2)c1` (stereo unspecified), the ED50 result in experiment [1] and in experiment [2] was “inactive” throughout.

Regarding `Fc1ccc(/N=C/c2ccc(Cl)cc2Cl)cc1`, the EC50 came out at 37.4 µg/mL (≈ 140 µM) in experiment [1] and 21.8 µg/mL (≈ 81.4 µM) in experiment [2].

Take `O=[N+]([O-])c1cccc(/C=N/c2cccc(F)c2)c1`: the figures for the EC50 in experiment [1] and in experiment [2] were 175 µg/mL (≈ 718 µM) and 180 µg/mL (≈ 737 µM), respectively.

In the case of `Fc1ccccc1/N=C/c1c(Cl)cccc1Cl`, the EC50 in experiment [1] came out at 45.6 µg/mL (≈ 170 µM); in experiment [2], 45 µg/mL (≈ 168 µM).

Turning to `CCCCC(O)(Cn1cncn1)c1ccc(Cl)cc1Cl` (stereo unspecified) [HEXACONAZOLE], the EC50 in experiment [1] amounted to 2.3 µg/mL (≈ 7.32 µM); in experiment [2], 1.7 µg/mL (≈ 5.41 µM).

In the case of `O=[N+]([O-])c1cccc(/C=N/c2ccc(F)cc2)c1`, the EC50 in experiment [1] turned out to be 164 µg/mL (≈ 672 µM); in experiment [2], 190 µg/mL (≈ 779 µM).
